The values that follow come from ChEMBL document CHEMBL1124986, “Imidazodiazepinediones: a new class of adenosine receptor antagonists” (J Med Chem, 1990).

In test [1] the target is T1, Adenosine receptor A1 (Rattus norvegicus, UniProt P25099).
T1 sequence (P25099 whole entry): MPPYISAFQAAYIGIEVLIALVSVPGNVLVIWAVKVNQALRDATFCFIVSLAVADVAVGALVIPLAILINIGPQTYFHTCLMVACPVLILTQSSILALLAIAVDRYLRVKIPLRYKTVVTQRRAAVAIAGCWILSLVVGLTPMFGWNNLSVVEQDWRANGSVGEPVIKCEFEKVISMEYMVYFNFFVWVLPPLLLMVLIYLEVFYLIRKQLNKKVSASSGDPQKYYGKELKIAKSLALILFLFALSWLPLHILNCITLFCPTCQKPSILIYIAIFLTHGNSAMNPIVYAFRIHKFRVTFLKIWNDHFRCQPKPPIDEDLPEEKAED
Kind of test: Binding affinity for Adenosine A1 receptor from rat brain using [3H]-PIA as radioligand. In a few lines: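 Rat cerebral cortex membranes incubated with 1 nM [³H]PIA at 37 °C. Means ± SEM, n = 3-5. Where inhibition was incomplete, percent inhibition at the highest concentration tested is reported.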

Test [2] has as its target T2, Adenosine A2 receptor (Rattus norvegicus, UniProt P29276+P30543). Kind of test: Antagonism of N-ethylcarboxamido adenosine-stimulated adenylate cyclase associated with stimulation of Adenosine A2 receptor of rat PC12 membranes. Format: functional, cell membranes, Membrane. As to conditions: pc-12.
The target of test [3] is T2, Adenosine A2 receptor. Kind of test: Binding affinity for Adenosine A2 receptor from rat striatum using [3H]NECA as radioligand. The test is classed as protein assay.
The target in test [4] is Adenosine A2 receptor (Rattus norvegicus) (UniProt P29276+P30543). Kind of test: Inhibition of [3H]NECA binding to Adenosine A2 receptor in rat striatal membrane. Format: cell membranes. Also noted: concentration or dose not given beside the values. Conditions: Striatum, concentration not given here. The procedure, abridged:
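Rat striatal membranes with 4 nM [³H]NECA; 50 nM N⁶-cyclopentyladenosine present to block A1 sites. IC50 converted to Ki by Cheng-Prusoff using KD 8.5 nM for [³H]NECA at A2 receptors. Means ± SEM, n = 3. Where inhibition was incomplete, percent inhibition at the highest concentration tested is reported.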

The target of test [5] is T3, Adenosine receptor A1 (Rattus norvegicus) (UniProt P25099).
T3 sequence (whole entry): T1 sequence (P25099 whole entry)
Description: Inhibition of [3H]PIA binding to Adenosine A1 receptor in rat cerebral cortical membrane. As to conditions: concentration not given here. More on the design: concentration or dose not given beside the values. Format: cell membranes. In a few lines:
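Rat cerebral cortex membranes incubated with 1 nM [³H]PIA at 37 °C. […] Means ± SEM, n = 3-5. Where inhibition was incomplete, percent inhibition at the highest concentration tested is reported.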

In general, Ki refers to a measure of affinity in units of concentration, obtained from inhibition or displacement. Regarding `CC(C)Cn1c(=O)n(C)c(=O)c2c1ncn2Cc1ccccc1`, the Ki stood at 6.9 µM in test [1], 7.5 µM in test [2] and 32 µM in test [3].

For `Cn1c(=O)c2c(ncn2Cc2ccccc2)n(C)c1=O`, the Ki in test [2] was determined as 5.6 µM; in test [3] it was 46 µM.

Consider `CN1CC(=O)N(C)c2nc[nH]c2C1=O`, for which the Ki in test [1] was > 250 µM.

`CCN1CC(=O)N(CC)c2nc[nH]c2C1=O`: the Ki in test [1] was > 250 µM.

As a reminder, the inhibition is how much of the control response was suppressed. For the compound `Cn1cnc2c1c(=O)[nH]c(=O)n2C` [THEOBROMINE], the values for the Ki in test [1], in test [2] and in test [3] were 105 µM, 250 µM and > 250 µM, respectively. This compound returned an inhibition in test [4] of 40%.

With `CCN1CC(=O)N(CC)c2ncn(C)c2C1=O`, the Ki is > 250 µM in test [1], 260 µM in test [2] and > 250 µM in test [3]. Further, the inhibition is 17% in test [4] and 40% in test [5].

Turning to `CCN1CC(=O)N(CC)c2[nH]cnc2C1=O`, the Ki was > 300 µM in test [2] and > 250 µM in test [3]. In addition, the inhibition came out at 20% in test [4] and 40% in test [5].

In the case of `CC(C)CN1C(=O)CN(C)C(=O)c2[nH]cnc21`, the values for the Ki in test [1], in test [2] and in test [3] were 104 µM, > 300 µM and >> 250 uM, respectively. Further, in test [4], the inhibition amounted to 15%.

For `CN1C(=O)CNC(=O)c2c1ncn2C`, the Ki in test [1] was > 250 µM; in test [2], > 300 µM; in test [3], >> 250 uM. The results for the inhibition in test [4] and in test [5] were 11% and 10%, respectively.

`CN1CC(=O)N(C)c2ncn(C)c2C1=O`: the Ki was > 250 µM in test [1], > 300 µM in test [2] and >> 250 uM in test [3]. Also, the results for the inhibition in test [4] and in test [5] were 9% and 10%, respectively.

As to `CN1CC(=O)N(C)c2ncn(Cc3ccccc3)c2C1=O`, the Ki in test [1] was 30 µM; in test [2], 120 µM; in test [3], > 250 µM. This compound returned an inhibition in test [4] of 30%.

`CCCN1CC(=O)N(CCC)c2ncn(Cc3ccccc3)c2C1=O`: the Ki in test [1] came out at 11 µM; in test [2], 47 µM; in test [3], 52 µM.

Turning to `CCCN1CC(=O)N(CCC)c2ncn(C)c2C1=O`, the Ki is > 250 µM in test [1], 170 µM in test [2] and > 250 µM in test [3]. Moreover, the inhibition in test [4] stood at 23%; in test [5], 40%.

Take `CC(C)CN1C(=O)CN(C)C(=O)c2c1ncn2Cc1ccccc1`: the Ki in test [1] worked out at 11.3 µM; in test [2] it was 116 µM; in test [3], 140 µM.

`CCCN1C(=O)CNC(=O)c2c1ncn2Cc1ccccc1`: the results for the Ki in test [1], in test [2] and in test [3] were 32 µM, 163 µM and 151 µM, respectively.

Regarding `CCCN1C(=O)CNC(=O)c2[nH]cnc21`, the Ki was 236 µM in test [1], > 300 µM in test [2] and >> 250 uM in test [3]. The compound also yielded an inhibition in test [4] of 11%.

`CCCn1c(=O)c2c(ncn2Cc2ccccc2)n(CCC)c1=O`: the Ki in test [2] is 0.88 µM; in test [3] it was 3.8 µM.

Consider `CC(C)Cn1c(=O)n(C)c(=O)c2nc[nH]c21` [ISOBUTYLMETHYLXANTHINE], for which the Ki in test [1] was determined as 6.7 µM; in test [2] it was 6.3 µM; in test [3], 9.1 µM.

With `CN1CC(=O)N(C)c2[nH]cnc2C1=O`, the inhibition constant Ki in test [2] was > 300 µM; in test [3] it was >> 250 uM. Also, the inhibition amounted to 9% in test [4] and 30% in test [5].

For `CCN1CC(=O)N(CC)c2ncn(Cc3ccccc3)c2C1=O`, the figures for the Ki in test [1], in test [2] and in test [3] were 16 µM, 76 µM and 81 µM, respectively.
